Compound activity: PubChem, several laboratories
Only some compounds are listed: those with a hit (about 2% of all), similar ones and a draw of the others.
GAA850 FXN act: activators of GAA850 frataxin (FXN) promoter; hit rate 0.56% among 360,000; activation, % at 6 µM; HEK293 lucGAA850 FXN promoter luciferase reporter, 24 h; percent of 10 µM SAHA response;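 active = activation above the average of all compounds screened plus 3 SD, cutoff fixed separately per campaign, cut at about 7.5% in these data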;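 note: 0% = DMSO wells and 100% = 10 µM SAHA wells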
NR2E3 ag-1: agonists of human NR2E3 nuclear receptor; inhibition of corepressor binding, % at 3.98 µM; CHO-S Gal4-NCOR/VP16-NR2E3 two-hybrid, luciferase; hit rate 0.35% among 360,000;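 active = inhibition above the mean of all tested compounds plus 3 SD, cut at about 70% in these data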;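 note: 0% = DMSO with NR2E3 transfected cells and 100% = cells lacking NR2E3 construct; higher means lower luciferase signal from less NR2E3 corepressor binding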
Target sequence (Q9Y5X4 whole entry, looked up, the tested form may be a part): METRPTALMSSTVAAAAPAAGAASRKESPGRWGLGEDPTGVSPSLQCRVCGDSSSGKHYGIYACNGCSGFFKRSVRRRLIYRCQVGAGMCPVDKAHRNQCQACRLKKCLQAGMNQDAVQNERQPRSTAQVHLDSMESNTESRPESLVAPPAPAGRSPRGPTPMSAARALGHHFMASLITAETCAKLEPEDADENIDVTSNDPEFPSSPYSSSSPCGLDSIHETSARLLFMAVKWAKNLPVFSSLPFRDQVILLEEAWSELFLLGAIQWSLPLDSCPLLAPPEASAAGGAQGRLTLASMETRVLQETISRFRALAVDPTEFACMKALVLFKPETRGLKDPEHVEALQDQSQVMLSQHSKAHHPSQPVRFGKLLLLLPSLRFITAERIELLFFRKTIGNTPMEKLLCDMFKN
Myeloid diff MLP: promotes myeloid progenitor differentiation. ER-HoxA9 myeloid progenitors, lysozyme-GFP differentiation, flow cytometry. calls only at 10 µM. hit rate 1% among 360,000. AID 624256;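 active = normalized GFP-positive differentiation at or above the plate's own cutoff, the solvent-only control mean plus 3 SD; inconclusive = no clear call, values can overlap the other calls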;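 note: cells exposed to compound for four days before flow analysis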
NR2E3 ag-2: NR2E3 (human) agonism; Q9Y5X4; GST-NR2E3/biotin-RetCOR TR-FRET, 1536-well; inhibition of corepressor binding, % at 4.78 µM; hit rate 0.12% among 320,000;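 active = percent inhibition above the cutoff of mean plus 3 SD of all tested compounds, set per screening campaign, cut at about 20% in these data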;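 note: 0% = DMSO wells and 100% = biotin wells as full block of FRET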
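Material – GST-tagged NR2E3 plus biotinylated RetCOR corepressor · Quantity – NR2E3 fusion 1.35 nM · Times – 5 h incubation at 4 °C · Medium – pH 7.5 Tris-based buffer · Technique – TR-FRET, Eu(K)-anti-GST donor, streptavidin-D2 acceptor, ex 340, em 617/671 nm · Benchmarks – high control biotin, low control 0.6% DMSO · Format – 1536-well plates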
T cell modulator: T cell immune modulators affecting CD8 T cell-vesicle binding | 2C CD8+ T cell-vesicle binding, flow cytometry; hits give low values | response (vesicle binding), % at 7 µM | hit rate 0.068% among 330,000;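 active = response, share of CD8 T cells binding vesicles, and their 90th percentile fluorescence all below set limits, cut at about 80% in these data, passing the limit was not always enough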;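 note: values below 100% mean blocked vesicle binding to the CD8+ T cells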
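Material: murine 2C transgenic CD8+ T lymphocytes / Also added: QL9-peptide-loaded Drosophila micro-vesicles bearing Ld, ICAM-1 and B7-1 / Schedule: binding step 1.5 h, 37 °C, antibody labelling 20 min, ice / Signal: flow cytometry, PE anti-B7-1 (FL2) versus Alexa647 anti-CD8 (FL8), PFA-fixed / Evaluation: percent CD8+ FL2 mean versus row control / Benchmarks: naked versus QL9-loaded vesicles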
* marks the source's active call; other numbers are inactive results; i = inactive; ? = inconclusive; nt = not tested or not shown; + = active, no number; ! = not active in a repeat.

SMILES	GAA850 FXN act	NR2E3 ag-1	Myeloid diff MLP	NR2E3 ag-2	T cell modulator
Cc1ccnc(N/C=C(\C#N)c2nc(-c3cccc(Br)c3)cs2)c1	2.3	-17.6	+	-1.2	100.3
C/C(Nc1ccc(Cl)c(Cl)c1)=C1/CCOC1=O	-1.2	14.1	i	nt	nt
Cc1nnc(SCc2nnc(-c3cccs3)o2)n1Cc1ccccc1	-0.1	-13.2	i	2.1	281.3
CCN(CC)C(=O)Cn1c(=O)c2ccccc2n2c(=S)sc(-c3cccc(C)c3)c12	1.0	8.5	+	-0.3	214.6
CCOC(=O)N1CCN(C(=O)COC(=O)Cc2ccc(Cl)cc2)CC1	-0.7	-13.1	i	3.4	244.6
CC1CC(C)CN(CC(=O)c2c[nH]c3ccccc23)C1 (stereo not given)	-0.7	-1.1	+	-0.2	83.8
Cc1noc(C)c1C(=O)N1CCC1(C)C(=O)NS(=O)(=O)c1ccc(F)cc1F (stereo not given)	2.9	6.3	i	nt	nt
COc1ccc(OC)c(NC(=S)NCc2cccnc2)c1	2.0	11.7	i	1.6	227.7
CCCCn1c(NC(=O)c2ccccc2)c(C#N)c2nc3ccccc3nc21	-8.2	-9.3	+	nt	nt
CCCCCCCCN1C(=O)[C@H](CC(=O)N2CCN(C(=O)C3CC3)CC2)C[C@@]2(C(=O)OC)CCCCC=C12	nt	-5.5	i	nt	nt
COc1ccc(NC(=O)CSc2n[nH]c(-c3ccco3)n2)cc1	-1.9	3.3	+	-4.5	276.4
Cc1c(-n2cc(C(=O)c3cc(Br)ccc3O)cc(C#N)c2=O)c(=O)n(-c2ccccc2)n1C	4.5	-1.2	i	-3.7	705.7
COc1ccc(C(=O)N2CCC2(C)C(=O)O)cc1F (stereo not given)	-0.3	-25.6	i	nt	nt
CC(C)NS(=O)(=O)c1ccc(OCC(=O)N2CCCC2)cc1	-0.2	5.3	i	-4.2	nt
CC(=O)Nc1ccc(S(=O)(=O)NNC(=S)NCc2ccco2)cc1	-3.9	-5.6	+	0.0	368.9
COc1cccc(CNc2ccccc2O)c1OCc1ccccc1F	1.2	-12.0	+	-1.4	201.8
Cc1ccc(C(=O)/C=C/c2ccc(Br)cc2)o1	2.8	-34.4	+	-1.5	535.3
O=C(c1cc(COc2ccc3ncccc3c2)on1)N1CCCC(O)C1 (stereo not given)	-2.2	5.4	i	2.2	243.1
COCCOC(=O)C(C#N)c1nc2ccccc2nc1N1CCN(Cc2ccccc2)CC1 (stereo not given)	1.0	-1.8	+	0.8	168.2
O=C(COc1ccc(S(=O)(=O)N2CCOCC2)cc1)NCCc1ccc(Cl)cc1	1.3	15.0	i	nt	nt
CCCCOC(=O)Nc1ccc(N2CCOCC2)cc1	1.6	-64.3	i	-0.5	181.8
NNC(=O)c1cccc(COc2ccccc2Br)c1	3.0	-202.7	+	3.3	150.7
CCOc1ccccc1CN1CCN(C/C=C/c2ccc(OC)cc2)CC1CCO (stereo not given)	-2.0	-38.8	i	4.7	726.4
CCCCN(C(=O)CSc1nnc2ccccn12)c1c(N)n(Cc2ccccc2)c(=O)[nH]c1=O	0.6	3.1	+	0.5	408.9
CC1=Nc2ccc(C)cc2/C1=C/c1c(N)n2oc(C)cc2nc1=O	0.8	11.7	+!	-18.9	383.8
SMILES	GAA850 FXN act	NR2E3 ag-1	Myeloid diff MLP	NR2E3 ag-2	T cell modulator
CN1C(C(=O)Nc2ccccn2)=C(O)c2sccc2S1(=O)=O	0.2	-12.2	+	4.1	153.9
CC(C)c1ccc(NC(=O)C(c2ccccc2)N2CCOCC2)cc1 (stereo not given)	0.5	-16.6	i	0.3	571.7
COc1cc(OC)c2c(-c3ccccc3)cc(=O)oc2c1C(CCN1CCCCC1)c1ccc2c(c1)OCO2 (stereo not given)	-3.5	-5.8	i	-1.8	nt
Cc1cc(C)n(Cc2ccc(C(=O)NN)o2)n1	1.4	-1.7	+	-1.4	398.6
O=C(Cc1cccs1)N=Nc1c(O)[nH]c2ccc(Br)cc12	0.9	0.0	i	0.2	109.9
CCN(C(=O)CSc1n[nH]c(-c2ccc(OC)cc2)n1)c1c(N)n(Cc2ccccc2)c(=O)[nH]c1=O	0.8	10.7	+	nt	nt
CC1(C)C=C2C(=NN(c3ccccc3)C(N)=C2C#N)CO1	-1.6	3.9	+	-1.2	192.8
Cc1cccc(NC(=O)[C@H](Cc2c[nH]c3ccccc23)NC(=O)[C@@H]2Cc3ccccc3CN2)c1	-7.2	-39.3	i	-1.6	224.6
CC(=O)Nc1sc2c(c1C(c1ccccn1)N1CCCC1)CCCC2 (stereo not given)	0.4	-14.2	i	6.1	244.9
O=[N+]([O-])c1ccc(C2=NN(c3ccccc3)C(c3ccco3)C2)cc1 (stereo not given)	0.8	-13.7	+	nt	nt
O=C(Cn1c(CO)nc2ccccc21)NCc1ccc2c(c1)OCO2	-0.2	18.8	i	1.1	339.9
O=C(/C=C/c1c(Cl)cccc1Cl)Nc1ccncc1	2.4	-18.6	i	-1.0	0.0*
N#CCC(=O)Nc1ccc(C(=O)NCC(c2ccco2)N2CCCCC2)cc1 (stereo not given)	3.0	21.0	+	-3.2	0.0
COc1ccc(N(C(=O)c2ccco2)C(C(=O)NC2CCCC2)c2ccncc2)cc1 (stereo not given)	0.3	12.3	i	0.3	198.1
O=C(CN1C(=O)NC2(CCCC2)C1=O)NCc1ccco1	0.8	-24.7	i	nt	295.6
CNc1cnc(-c2cccc(C(=O)N3CCOCC3)c2)cn1	0.5	-14.6	i	nt	nt
COC1=CC(=Cc2c(N)n3nc(CC(=O)N4CCCCC4)sc3nc2=O)C=C(OC)C1=O	-1.1	-17.2	+	0.8	322.9
O=C(C1CCCCC1)N1CCC2CC1c1cc(-c3ccc4c(c3)OCO4)ccc12 (stereo not given)	nt	47.2	i	nt	nt
COc1ccc2[nH]c(=O)c3c(c2c1)OC(C)(C)C=C3	-2.5	26.5	i	0.9	247.5
COc1ccc(C(N)c2csc(Nc3nncc4ccccc34)n2)cc1 (stereo not given)	-0.5	-4.7	+	nt	nt
O=C(NC1CCCC1)C1c2ccccc2OCC(=O)N1C1CC1 (stereo not given)	nt	-3.5	i	nt	nt
CC1CC(O)C2C3(C)CCCC2(COC3=O)C12CCC1(CCOC1=O)O2 (stereo not given)	-2.4	7.7	i	nt	nt
COc1ccc(-n2c(O)c(/C=N/NS(=O)(=O)c3cc(C)ccc3C)c3ccccc3c2=O)cc1OC	-2.6	10.6	+	4.5	475.8
CC(=O)Nc1ccc(NC(=O)COc2cccc3ccccc23)cc1	0.6	-9.6	i	nt	nt
